Where a name gives a salt, the structure may show the parent alone.
Biological target: Human immunodeficiency virus type 1 reverse transcriptase (Human immunodeficiency virus 1, UniProt Q72547)
Test: In vitro inhibitory concentration against HIV-1 reverse transcriptase using rC-dG template primer
Conditions: not given

SMILES	IC50
CCc1cc(CNc2cc(CC)c(C)nc2O)c(O)nc1C	0.091 µM
CCc1cc(NCc2nc3c(cc2OC)CCCC3)c(O)nc1C	0.047 µM
CCc1cc(NCc2nc3c(cc2OC)CCC3)c(O)nc1C	0.04 µM
CCc1cc(NCc2ccccc2[N+](=O)[O-])c(=O)[nH]c1C	0.53 µM
CCc1cc(NCc2ccccc2COC)c(O)nc1C	35.5 µM
CCc1cc(NCc2ccccc2OC)c(O)nc1C	0.265 µM
CCc1cc(NCc2cc3c(cc2OC)CCC3)c(=O)[nH]c1C	0.04 µM
CCc1cc(NCc2nc(CC)c(C)cc2OC)c(O)nc1C	0.07 µM
CCc1cc(NCc2ncccc2OC)c(=O)[nH]c1C	1.55 µM
CCOCn1c(Sc2ccccc2)c(CC)c(=O)[nH]c1=O	0.032 µM
CC(C)=CCN1Cc2cccc3[nH]c(=S)n(c23)C[C@@H]1C	0.07 µM
CCc1cc(NCc2cnccc2OC)c(=O)[nH]c1C	10 µM
CCc1ccc(OC)c(CNc2cc(CC)c(C)nc2O)c1	0.032 µM
CCc1cc(CCc2cc(CC)c(C)nc2OC)c(O)nc1C	0.065 µM
CCc1ccc(CNc2cc(CC)c(C)nc2O)c(OC)c1	0.51 µM
CCc1cc(NCc2ccccc2N)c(O)nc1C	28 µM
CCc1cc(NCc2ccccc2C(F)(F)F)c(=O)[nH]c1C	12.5 µM
CCc1ccccc1CNc1cc(CC)c(C)[nH]c1=O	6.9 µM
CCc1cc(NCc2cc(C)c(C)cc2OC)c(O)nc1C	0.008 µM
CCc1cc(CCc2nc3ccccc3o2)c(O)nc1C	0.02 µM
CCc1cc(CNc2cc(CC)c(C)[nH]c2=O)c(OC)cc1C	0.033 µM

SMILES	IC50
CCc1cc(CCc2cc(CC)c(C)nc2O)c(O)nc1C	0.4 µM
CCc1cc(NCc2cc3c(nc2OC)CCCC3)c(O)nc1C	0.035 µM
CCc1cc(NCc2cc(C)c(C)nc2OC)c(O)nc1C	0.009 µM
CCc1cc(NCc2cccc(C)c2OC)c(O)nc1C	3.8 µM
CCc1cc(NCc2cc3ccccc3nc2OC)c(O)nc1C	0.034 µM
CCc1cc(NCc2ccncc2OC)c(=O)[nH]c1C	110 µM
CCOc1ccccc1CNc1cc(CC)c(C)nc1O	0.35 µM
CCc1cc(NCc2ccccc2C#N)c(=O)[nH]c1C	0.79 µM
CCc1cc(NCc2ccccc2O)c(=O)[nH]c1C	4.6 µM
CCc1cc(NCc2cccnc2OC)c(O)nc1C	0.68 µM
CCc1cc(NCc2nc(C)c(C)cc2OC)c(O)nc1C	0.07 µM
CCc1cc(NCc2ccc(OC)cc2)c(O)nc1C	7.5 µM
CCc1cc(NCc2ccccc2Cl)c(O)nc1C	1.45 µM
CCc1cc(NCc2ccccc2C)c(O)nc1C	2.2 µM
CCc1cc(NCc2cccc(OC)c2)c(=O)[nH]c1C	1.25 µM
CCc1cc(NCc2cc(CC)c(C)nc2OC)c(O)nc1C	0.019 µM
CCc1cc(NCc2c(C)cccc2OC)c(=O)[nH]c1C	1.3 µM
CCc1cc(NCc2ccccc2F)c(O)nc1C	1.4 µM
CCc1cc(NCc2ccccc2SC)c(=O)[nH]c1C	1.5 µM
CCc1cc(NCc2ccc(C)cc2OC)c(O)nc1C	0.032 µM
CCc1cc(NCc2cc(C)ccc2OC)c(O)nc1C	0.023 µM

Test system: MT4
Test: Cell culture inhibitory concentration against spread of HIV-I infection in MT-4 cells was determined
Assay type: functional
Conditions: Homo sapiens, read-out: CIC95
How it was run: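 Spread of HIV-1 infection in MT-4 cell culture; the read-out is HIV-1 p24 core antigen by ELISA. The value is the lowest concentration giving ≥95% inhibition of infection spread (CIC95).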

SMILES	IC95
CCc1cc(NCc2ccccc2OC)c(O)nc1C	0.4 µM
CCOCn1c(Sc2ccccc2)c(CC)c(=O)[nH]c1=O	0.1 µM
CC(C)=CCN1Cc2cccc3[nH]c(=S)n(c23)C[C@@H]1C	0.2 µM
CCc1cc(NCc2cc(C)c(C)cc2OC)c(O)nc1C	0.013 µM
CCc1cc(NCc2cc(C)c(C)nc2OC)c(O)nc1C	0.05 µM
CCc1cc(NCc2cccnc2OC)c(O)nc1C	0.8 µM
CCc1cc(NCc2nc(C)c(C)cc2OC)c(O)nc1C	0.1 µM
CCc1cc(NCc2cc(CC)c(C)nc2OC)c(O)nc1C	0.013 µM
CCNc1cccnc1N1CCN(C(=O)c2cc3cc(OC)ccc3[nH]2)CC1 [ATEVIRDINE MESYLATE]	1.5 µM
CCc1cc(NCc2nc3c(Cl)ccc(Cl)c3o2)c(O)nc1C [L-697661]	0.05 µM
Cc1ccnc2c1NC(=O)c1cccnc1N2C1CC1 [NEVIRAPINE]	0.1 µM

— ChEMBL document CHEMBL1127029, “Synthesis and evaluation of 2-pyridinone derivatives as specific HIV-1 reverse transcriptase inhibitors. 3. Pyridyl and phenyl analogs of 3-aminopyridin-2(1H)-one” (J Med Chem, 1993)
